Reference: PMC4506215 (Nature, 2015)
Where a chain is given by its changes, count along the chain named.

Key:
[1] = biological target: T1, mutant AR (expressed in LNCaP) (Homo sapiens, UniProt P10275, T878A); experiment: cell-based; assay type: binding
T1 sequence (P10275 1-920 T878A): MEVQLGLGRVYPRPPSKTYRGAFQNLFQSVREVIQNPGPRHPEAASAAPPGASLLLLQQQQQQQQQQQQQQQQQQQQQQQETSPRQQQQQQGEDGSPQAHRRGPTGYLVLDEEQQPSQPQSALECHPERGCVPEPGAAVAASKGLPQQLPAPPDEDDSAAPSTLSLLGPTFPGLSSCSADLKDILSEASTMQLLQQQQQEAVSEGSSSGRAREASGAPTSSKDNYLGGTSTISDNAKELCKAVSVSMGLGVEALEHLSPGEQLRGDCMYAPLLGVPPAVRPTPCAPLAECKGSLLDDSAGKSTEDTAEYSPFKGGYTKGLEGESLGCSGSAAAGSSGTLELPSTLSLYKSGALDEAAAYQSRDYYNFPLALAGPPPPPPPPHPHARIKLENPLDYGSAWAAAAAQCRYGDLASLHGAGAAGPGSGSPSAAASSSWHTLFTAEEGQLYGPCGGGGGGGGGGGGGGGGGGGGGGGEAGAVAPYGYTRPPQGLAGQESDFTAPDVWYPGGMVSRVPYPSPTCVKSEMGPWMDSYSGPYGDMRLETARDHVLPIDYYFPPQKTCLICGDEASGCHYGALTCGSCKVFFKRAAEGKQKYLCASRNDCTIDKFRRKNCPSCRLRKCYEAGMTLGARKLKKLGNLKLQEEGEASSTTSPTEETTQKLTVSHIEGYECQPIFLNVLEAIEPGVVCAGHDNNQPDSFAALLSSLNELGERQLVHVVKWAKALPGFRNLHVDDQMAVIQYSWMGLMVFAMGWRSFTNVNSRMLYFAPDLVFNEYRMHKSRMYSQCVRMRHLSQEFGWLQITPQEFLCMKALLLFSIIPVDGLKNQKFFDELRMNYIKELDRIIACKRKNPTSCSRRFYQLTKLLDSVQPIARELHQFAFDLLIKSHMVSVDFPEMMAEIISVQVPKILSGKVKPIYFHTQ

[2] = biological target: T2, wild-type AR (expressed in LAPC4) (Homo sapiens, UniProt P10275); experiment: cell-based; assay type: binding
T2 sequence (P10275 1-920): T1 sequence (P10275 1-920 T878A) with A878T

SRD5A = biological target: T3, SRD5A (Homo sapiens, UniProt P18405); experiment: Conversion of [3H]-AD to 5α-reduced androgens in LAPC4 cells; assay type: cell-based; settings: up to 100 μM
T3 sequence (P18405 1-259): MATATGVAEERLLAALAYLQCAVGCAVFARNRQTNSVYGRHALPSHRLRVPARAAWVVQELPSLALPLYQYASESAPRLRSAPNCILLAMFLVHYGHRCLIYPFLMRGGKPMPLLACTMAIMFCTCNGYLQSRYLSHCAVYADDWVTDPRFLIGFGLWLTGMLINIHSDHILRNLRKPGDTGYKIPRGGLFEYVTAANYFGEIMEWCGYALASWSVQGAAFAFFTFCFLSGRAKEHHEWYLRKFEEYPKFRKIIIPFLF
How it was run: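 LAPC4 cells (IMDM, 10% FBS) seeded at 0.2 million/well for ~24 h, then given [3H]-AD mixed with unlabeled AD (final 100 nM, ~1,000,000 cpm/well) plus test compound at 37°C. Medium treated with β-glucuronidase (65°C, 2 h), extracted with ethyl acetate:isooctane (1:1), dried. Steroids separated by C18 reverse-phase HPLC, methanol/water gradient. Biological n=3; repeated three times.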

[3] = patients, wide interpatient variability; cited from earlier work
metastatic CRPC = settings: cited from earlier work
LNCaP cells = experiment: Cell proliferation assay, DHT-induced growth; assay type: cell-based; settings: DHT 0.5 nM, 2, 4 and 6 days
How it was run: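 LNCaP cells (0.1 million/mL) in phenol red-free RPMI-1640 with 10% charcoal-stripped FBS plus androgen and/or test compound. Medium changed every other day. Cells lysed after 2, 4 or 6 days; growth measured as DNA content by Hoechst fluorescence. Two-tailed Student's t-test.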

| SMILES | IC50 [1] [µM] | IC50 [2] [µM] | effect on conversion from AD to 5α-reduced androgens (SRD5A) | Cmax [3] [µM] | survival in metastatic CRPC (metastatic CRPC) | effect on DHT-stimulated cell growth (LNCaP cells) |
| --- | --- | --- | --- | --- | --- | --- |
| C[C@]12CC[C@H](O)CC1=CC[C@@H]1[C@@H]2CC[C@]2(C)C(c3cccnc3)=CC[C@@H]12 [Abi, abiraterone] | 0.418 | > 0.5 | no detectable effect | ~1 |  |  |
| CNC(=O)c1ccc2cc([C@@]3(O)CCn4cncc43)ccc2c1 [TAK-700] |  |  |  |  | failed to prolong survival |  |
| CNC(=O)c1ccc(N2C(=S)N(c3ccc(C#N)c(C(F)(F)F)c3)C(=O)C2(C)C)cc1F [enzalutamide] |  |  | no detectable effect |  |  | more potent than Abi |
